The text below walks through data of ChEMBL document CHEMBL3751721, “Development of acridine derivatives as selective Mycobacterium tuberculosis DNA gyrase inhibitors” (Bioorg Med Chem, 2016).

What is called inhibition is how much of the control response was suppressed. The term IC50 denotes the concentration that inhibits the measured activity by half. The term MIC denotes the lowest concentration found to suppress growth. Low values mean a more susceptible organism, high ones a less susceptible organism.

≈ marks a conversion by molar mass, not a printed value. Calls of active or inactive are those of the source. The rule behind the calls is not given here.

DNA gyrase (Staphylococcus aureus), sequence (P0A0K8 2-644 limits assumed): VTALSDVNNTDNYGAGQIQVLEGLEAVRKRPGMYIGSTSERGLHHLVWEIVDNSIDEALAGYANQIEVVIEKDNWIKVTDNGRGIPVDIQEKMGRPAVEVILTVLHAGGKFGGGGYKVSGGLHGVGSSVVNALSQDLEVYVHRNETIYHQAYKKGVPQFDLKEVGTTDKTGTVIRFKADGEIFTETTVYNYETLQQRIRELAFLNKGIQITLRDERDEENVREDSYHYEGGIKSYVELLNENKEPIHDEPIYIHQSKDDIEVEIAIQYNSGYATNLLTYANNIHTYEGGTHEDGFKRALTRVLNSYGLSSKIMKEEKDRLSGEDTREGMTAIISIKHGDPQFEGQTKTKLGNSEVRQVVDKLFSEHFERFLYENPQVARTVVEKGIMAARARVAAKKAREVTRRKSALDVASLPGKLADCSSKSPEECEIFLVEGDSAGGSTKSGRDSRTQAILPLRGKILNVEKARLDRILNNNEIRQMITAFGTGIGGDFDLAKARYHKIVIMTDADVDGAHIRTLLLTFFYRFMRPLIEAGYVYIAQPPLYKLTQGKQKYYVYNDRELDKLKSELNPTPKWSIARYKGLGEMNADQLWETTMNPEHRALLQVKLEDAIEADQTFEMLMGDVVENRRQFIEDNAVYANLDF
DNA gyrase (Staphylococcus aureus), sequence (P20831 whole entry partner): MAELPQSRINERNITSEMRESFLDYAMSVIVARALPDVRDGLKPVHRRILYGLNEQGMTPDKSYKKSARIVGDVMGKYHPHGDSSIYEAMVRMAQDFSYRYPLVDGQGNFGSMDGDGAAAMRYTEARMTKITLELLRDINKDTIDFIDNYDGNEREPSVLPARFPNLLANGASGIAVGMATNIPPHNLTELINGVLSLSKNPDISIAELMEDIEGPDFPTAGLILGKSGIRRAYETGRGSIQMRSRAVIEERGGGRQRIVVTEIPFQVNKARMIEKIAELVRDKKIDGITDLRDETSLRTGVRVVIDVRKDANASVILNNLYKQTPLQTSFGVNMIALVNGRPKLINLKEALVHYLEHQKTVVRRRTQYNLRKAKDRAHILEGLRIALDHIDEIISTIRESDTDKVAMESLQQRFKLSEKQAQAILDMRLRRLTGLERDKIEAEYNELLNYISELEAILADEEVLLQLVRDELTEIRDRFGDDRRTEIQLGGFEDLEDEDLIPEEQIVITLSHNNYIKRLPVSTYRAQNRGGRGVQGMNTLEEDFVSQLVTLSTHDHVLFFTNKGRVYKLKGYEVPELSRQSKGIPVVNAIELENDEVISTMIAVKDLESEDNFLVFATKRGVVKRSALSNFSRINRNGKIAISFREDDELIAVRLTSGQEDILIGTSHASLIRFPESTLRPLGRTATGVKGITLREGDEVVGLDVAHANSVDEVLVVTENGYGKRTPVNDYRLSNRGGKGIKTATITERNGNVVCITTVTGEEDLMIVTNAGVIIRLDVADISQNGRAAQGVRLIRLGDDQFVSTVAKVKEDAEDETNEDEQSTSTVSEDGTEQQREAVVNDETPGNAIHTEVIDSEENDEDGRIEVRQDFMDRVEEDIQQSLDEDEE

The test system of the first data set is Mycobacterium tuberculosis. Briefly: Inhibition of Mycobacterium tuberculosis DNA topoisomerase 1 assessed as DNA relaxation at 50 uM.
Settings: not given
In the case of `S=C(Nc1ccc(Cl)cc1)Nc1ccc(Nc2c3ccccc3nc3ccc(Cl)cc23)cc1`, the inhibition result is “inactive”.
Still for that read-out and setting: with `O=C(Nc1ccc(Nc2c3ccccc3nc3ccc(Cl)cc23)cc1)Nc1ccc([N+](=O)[O-])cc1` the entry was “inactive”; with `O=[N+]([O-])c1ccc(NC(=S)Nc2ccc(Nc3c4ccccc4nc4ccc(Cl)cc34)cc2)cc1`, “inactive”.
Same read-out and setting: as for `Cc1ccc(NC(=S)Nc2ccc(Nc3c4ccccc4nc4ccc(C)cc34)cc2)cc1`, the entry is “inactive”; as for `Cc1ccc(NC(=O)Nc2ccc(Nc3c4ccccc4nc4ccc(C)cc34)cc2)cc1`, “inactive”; as for `Cc1ccc2nc3ccccc3c(Nc3ccc(NC(=S)Nc4ccc([N+](=O)[O-])cc4)cc3)c2c1`, “inactive”.
On the same count and under the same terms, as for `Cc1ccc(NC(=O)Nc2ccc(Nc3c4ccccc4nc4ccccc34)cc2)cc1`, the entry is “inactive”; as for `O=C(Nc1ccc(Cl)cc1)Nc1ccc(Nc2c3ccccc3nc3ccccc23)cc1`, “inactive”.

For another data set, the target named is DNA gyrase subunit A/DNA gyrase subunit B (Mycobacterium tuberculosis (strain ATCC 25618 / H37Rv), UniProt P9WG45+P9WG47). Briefly: Inhibition of Mycobacterium tuberculosis DNA gyrase assessed as inhibition of DNA supercoiling after 30 mins by electrophoresis.
DNA gyrase subunit A/DNA gyrase subunit B, sequence (P9WG45 whole entry): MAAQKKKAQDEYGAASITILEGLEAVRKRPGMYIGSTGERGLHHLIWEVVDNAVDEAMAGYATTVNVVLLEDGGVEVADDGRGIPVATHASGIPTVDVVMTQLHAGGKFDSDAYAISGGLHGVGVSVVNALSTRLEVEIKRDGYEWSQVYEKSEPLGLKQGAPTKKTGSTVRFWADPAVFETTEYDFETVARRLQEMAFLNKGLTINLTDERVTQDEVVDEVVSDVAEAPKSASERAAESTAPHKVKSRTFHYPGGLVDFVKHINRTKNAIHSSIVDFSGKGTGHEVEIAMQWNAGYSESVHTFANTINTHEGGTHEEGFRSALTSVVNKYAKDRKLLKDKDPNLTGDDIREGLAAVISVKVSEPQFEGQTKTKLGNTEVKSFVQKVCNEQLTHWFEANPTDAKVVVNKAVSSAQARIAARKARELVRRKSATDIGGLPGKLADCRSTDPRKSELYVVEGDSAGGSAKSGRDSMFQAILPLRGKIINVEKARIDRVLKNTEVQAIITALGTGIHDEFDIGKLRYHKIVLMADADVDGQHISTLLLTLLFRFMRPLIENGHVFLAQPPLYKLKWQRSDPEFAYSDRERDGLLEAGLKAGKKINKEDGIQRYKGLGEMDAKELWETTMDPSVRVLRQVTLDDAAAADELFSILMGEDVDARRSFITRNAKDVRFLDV
DNA gyrase subunit A/DNA gyrase subunit B, sequence (P9WG47 whole entry): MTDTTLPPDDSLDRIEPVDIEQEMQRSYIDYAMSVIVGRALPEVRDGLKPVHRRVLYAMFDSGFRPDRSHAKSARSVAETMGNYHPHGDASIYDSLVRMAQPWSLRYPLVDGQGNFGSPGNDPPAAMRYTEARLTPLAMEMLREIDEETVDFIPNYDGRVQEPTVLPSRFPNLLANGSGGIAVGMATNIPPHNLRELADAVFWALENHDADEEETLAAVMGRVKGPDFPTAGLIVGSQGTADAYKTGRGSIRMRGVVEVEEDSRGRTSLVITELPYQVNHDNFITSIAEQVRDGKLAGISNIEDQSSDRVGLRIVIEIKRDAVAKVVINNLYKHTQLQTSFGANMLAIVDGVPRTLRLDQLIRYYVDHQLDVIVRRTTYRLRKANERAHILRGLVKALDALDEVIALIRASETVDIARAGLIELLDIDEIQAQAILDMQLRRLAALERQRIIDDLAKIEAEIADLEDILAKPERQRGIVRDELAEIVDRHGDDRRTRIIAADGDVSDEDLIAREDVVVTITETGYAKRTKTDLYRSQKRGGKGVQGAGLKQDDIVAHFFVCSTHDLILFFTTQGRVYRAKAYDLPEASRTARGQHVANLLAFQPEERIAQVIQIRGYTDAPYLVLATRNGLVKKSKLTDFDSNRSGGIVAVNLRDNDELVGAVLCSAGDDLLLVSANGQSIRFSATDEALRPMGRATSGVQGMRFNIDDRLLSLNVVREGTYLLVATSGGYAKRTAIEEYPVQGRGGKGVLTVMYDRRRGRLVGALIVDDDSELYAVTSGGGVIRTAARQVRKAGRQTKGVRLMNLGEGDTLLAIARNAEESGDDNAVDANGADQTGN
Settings: not given
As for `S=C(Nc1ccc(Cl)cc1)Nc1ccc(Nc2c3ccccc3nc3ccc(Cl)cc23)cc1`, the IC50 came to 31.5 µM.
Still for that read-out and setting: as for `O=C(Nc1ccc(Nc2c3ccccc3nc3ccc(Cl)cc23)cc1)Nc1ccc([N+](=O)[O-])cc1`, the figure is 7.3 µM; as for `O=[N+]([O-])c1ccc(NC(=S)Nc2ccc(Nc3c4ccccc4nc4ccc(Cl)cc34)cc2)cc1`, 28.8 µM.
Same read-out and setting: with `Cc1ccc(NC(=S)Nc2ccc(Nc3c4ccccc4nc4ccc(C)cc34)cc2)cc1` the figure was 26.9 µM; with `Cc1ccc(NC(=O)Nc2ccc(Nc3c4ccccc4nc4ccc(C)cc34)cc2)cc1`, 29.6 µM; with `Cc1ccc2nc3ccccc3c(Nc3ccc(NC(=S)Nc4ccc([N+](=O)[O-])cc4)cc3)c2c1`, 24.8 µM.
On the same count and under the same terms, as for `Cc1ccc(NC(=O)Nc2ccc(Nc3c4ccccc4nc4ccccc34)cc2)cc1`, the figure is 13.1 µM; as for `O=C(Nc1ccc(Cl)cc1)Nc1ccc(Nc2c3ccccc3nc3ccccc23)cc1`, 10.4 µM.

In the next data set the target is DNA gyrase (Pseudomonas aeruginosa) (UniProt P48372+Q9I7C2). Put plainly: Inhibition of Pseudomonas aeruginosa DNA gyrase assessed as inhibition of DNA supercoiling. The data set is classed as protein-complex assay.
Settings: not given
For the compound `S=C(Nc1ccc(Cl)cc1)Nc1ccc(Nc2c3ccccc3nc3ccc(Cl)cc23)cc1`, the inhibition result is “inactive”.
Same read-out and setting: with `O=C(Nc1ccc(Nc2c3ccccc3nc3ccc(Cl)cc23)cc1)Nc1ccc([N+](=O)[O-])cc1` the entry was “inactive”; with `O=[N+]([O-])c1ccc(NC(=S)Nc2ccc(Nc3c4ccccc4nc4ccc(Cl)cc34)cc2)cc1`, “inactive”; with `Cc1ccc(NC(=S)Nc2ccc(Nc3c4ccccc4nc4ccc(C)cc34)cc2)cc1`, “inactive”.
The same measure, in the same setting: with `Cc1ccc(NC(=O)Nc2ccc(Nc3c4ccccc4nc4ccc(C)cc34)cc2)cc1` the entry was “inactive”; with `Cc1ccc2nc3ccccc3c(Nc3ccc(NC(=S)Nc4ccc([N+](=O)[O-])cc4)cc3)c2c1`, “inactive”; with `Cc1ccc(NC(=O)Nc2ccc(Nc3c4ccccc4nc4ccccc34)cc2)cc1`, “inactive”.
Same read-out and setting: as for `O=C(Nc1ccc(Cl)cc1)Nc1ccc(Nc2c3ccccc3nc3ccccc23)cc1`, the entry is “inactive”.

For a further data set, the system named is Mycobacterium tuberculosis. Put plainly: Antimicrobial activity against Mycobacterium tuberculosis H37Rv ATCC 27294 after 28 days by alamar blue assay. Type of data set: functional. As to conditions: H37Rv ATCC 27294, 672 h. On the technique in general: The colour change of resazurin is a common sign of viable cells or microbes.
With `S=C(Nc1ccc(Cl)cc1)Nc1ccc(Nc2c3ccccc3nc3ccc(Cl)cc23)cc1`, the minimal inhibitory concentration (MIC) is > 51.1 µM.
For the compound `O=C(Nc1ccc(Nc2c3ccccc3nc3ccc(Cl)cc23)cc1)Nc1ccc([N+](=O)[O-])cc1`, 6.46 µM (≈ 3.13 µg/mL) was the least that counted as inhibitory (MIC).
The same measure, in the same setting: as for `O=[N+]([O-])c1ccc(NC(=S)Nc2ccc(Nc3c4ccccc4nc4ccc(Cl)cc34)cc2)cc1`, the figure is > 50 µM; as for `Cc1ccc(NC(=S)Nc2ccc(Nc3c4ccccc4nc4ccc(C)cc34)cc2)cc1`, 55.7 µM (≈ 25 µg/mL); as for `Cc1ccc(NC(=O)Nc2ccc(Nc3c4ccccc4nc4ccc(C)cc34)cc2)cc1`, 57.8 µM (≈ 25 µg/mL).
On the same count and under the same terms, as for `Cc1ccc2nc3ccccc3c(Nc3ccc(NC(=S)Nc4ccc([N+](=O)[O-])cc4)cc3)c2c1`, the figure is > 52.1 µM; as for `Cc1ccc(NC(=O)Nc2ccc(Nc3c4ccccc4nc4ccccc34)cc2)cc1`, 14.9 µM (≈ 6.25 µg/mL).
Same read-out and setting: as for `O=C(Nc1ccc(Cl)cc1)Nc1ccc(Nc2c3ccccc3nc3ccccc23)cc1`, the figure is 28.5 µM (≈ 12.5 µg/mL).

The next data set concerns Escherichia coli. Briefly: Inhibition of Escherichia coli DNA gyrase assessed as inhibition of DNA supercoiling.
Settings: not given
`S=C(Nc1ccc(Cl)cc1)Nc1ccc(Nc2c3ccccc3nc3ccc(Cl)cc23)cc1`: the inhibition entry was “inactive”.
Still for that read-out and setting: as for `O=C(Nc1ccc(Nc2c3ccccc3nc3ccc(Cl)cc23)cc1)Nc1ccc([N+](=O)[O-])cc1`, the entry is “inactive”; as for `O=[N+]([O-])c1ccc(NC(=S)Nc2ccc(Nc3c4ccccc4nc4ccc(Cl)cc34)cc2)cc1`, “inactive”.
As to `Cc1ccc(NC(=S)Nc2ccc(Nc3c4ccccc4nc4ccc(C)cc34)cc2)cc1`, the inhibition result is “inactive”.
Still for that read-out and setting: as for `Cc1ccc(NC(=O)Nc2ccc(Nc3c4ccccc4nc4ccc(C)cc34)cc2)cc1`, the entry is “inactive”; as for `Cc1ccc2nc3ccccc3c(Nc3ccc(NC(=S)Nc4ccc([N+](=O)[O-])cc4)cc3)c2c1`, “inactive”.
For `Cc1ccc(NC(=O)Nc2ccc(Nc3c4ccccc4nc4ccccc34)cc2)cc1`, the inhibition result is “inactive”.
On the same count and under the same terms, with `O=C(Nc1ccc(Cl)cc1)Nc1ccc(Nc2c3ccccc3nc3ccccc23)cc1` the entry was “inactive”.

Tested on in another data set: not listed separately
Briefly: Cytotoxicity against mouse RAW264.7 cells assessed as inhibition of cell growth at 50 uM after 72 hrs by MTT assay. Type of data set: cell-based.
Settings: not given
In outline: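 RAW 264.7 mouse macrophages exposed to compound at 50 µM for 72 h. Viability read by MTT conversion to formazan, reported as percent inhibition.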
On the technique in general: Tetrazolium assays rely on reduction of a dye to a coloured formazan, in cell work by metabolically active cells.
Take `S=C(Nc1ccc(Cl)cc1)Nc1ccc(Nc2c3ccccc3nc3ccc(Cl)cc23)cc1`: the inhibition at 72 h, 50 µM was 6.7%.
Still for that read-out and setting: with `O=C(Nc1ccc(Nc2c3ccccc3nc3ccc(Cl)cc23)cc1)Nc1ccc([N+](=O)[O-])cc1` the figure was 45.9%.
Still for that read-out and setting: as for `O=[N+]([O-])c1ccc(NC(=S)Nc2ccc(Nc3c4ccccc4nc4ccc(Cl)cc34)cc2)cc1`, the figure is 30.4%; as for `Cc1ccc(NC(=S)Nc2ccc(Nc3c4ccccc4nc4ccc(C)cc34)cc2)cc1`, 35%.
Turning to `Cc1ccc(NC(=O)Nc2ccc(Nc3c4ccccc4nc4ccc(C)cc34)cc2)cc1`, the inhibition at 72 h, 50 µM amounted to 43.1%.
As to `Cc1ccc2nc3ccccc3c(Nc3ccc(NC(=S)Nc4ccc([N+](=O)[O-])cc4)cc3)c2c1`, the inhibition at 72 h, 50 µM worked out at 28.8%.
Take `Cc1ccc(NC(=O)Nc2ccc(Nc3c4ccccc4nc4ccccc34)cc2)cc1`: the inhibition at 72 h, 50 µM was found to be 18.4%.
Same read-out and setting: as for `O=C(Nc1ccc(Cl)cc1)Nc1ccc(Nc2c3ccccc3nc3ccccc23)cc1`, the figure is 26.2%.

The next data set has as its target DNA gyrase (Staphylococcus aureus) (UniProt P0A0K8+P20831). Put plainly: Inhibition of Staphylococcus aureus DNA gyrase assessed as inhibition of DNA supercoiling. The data set is classed as protein-complex assay.
Settings: not given
In the case of `S=C(Nc1ccc(Cl)cc1)Nc1ccc(Nc2c3ccccc3nc3ccc(Cl)cc23)cc1`, the inhibition entry is “inactive”.
Still for that read-out and setting: with `O=C(Nc1ccc(Nc2c3ccccc3nc3ccc(Cl)cc23)cc1)Nc1ccc([N+](=O)[O-])cc1` the entry was “inactive”; with `O=[N+]([O-])c1ccc(NC(=S)Nc2ccc(Nc3c4ccccc4nc4ccc(Cl)cc34)cc2)cc1`, “inactive”.
Same read-out and setting: with `Cc1ccc(NC(=S)Nc2ccc(Nc3c4ccccc4nc4ccc(C)cc34)cc2)cc1` the entry was “inactive”.
Turning to `Cc1ccc(NC(=O)Nc2ccc(Nc3c4ccccc4nc4ccc(C)cc34)cc2)cc1`, the inhibition result is “inactive”.
Take `Cc1ccc2nc3ccccc3c(Nc3ccc(NC(=S)Nc4ccc([N+](=O)[O-])cc4)cc3)c2c1`: the inhibition entry was “inactive”.
The same measure, in the same setting: as for `Cc1ccc(NC(=O)Nc2ccc(Nc3c4ccccc4nc4ccccc34)cc2)cc1`, the entry is “inactive”; as for `O=C(Nc1ccc(Cl)cc1)Nc1ccc(Nc2c3ccccc3nc3ccccc23)cc1`, “inactive”.

Target in another data set: not listed separately
Put plainly: Inhibition of Mycobacterium tuberculosis DNA topoisomerase 1.
Settings: not given
Regarding `COc1cc(NS(C)(=O)=O)ccc1Nc1c2ccccc2nc2ccccc12` [AMSACRINE], half-maximal inhibition (IC50) required 10 µM.

The target in a further data set is DNA gyrase subunit B (Mycobacterium smegmatis) (UniProt P0C559). Put plainly: Inhibition of Mycobacterium smegmatis GyrB by ATPase assay. The settings on record: Mycolicibacterium smegmatis.
DNA gyrase subunit B (Mycobacterium smegmatis), sequence (P0C559 2-675 limits assumed): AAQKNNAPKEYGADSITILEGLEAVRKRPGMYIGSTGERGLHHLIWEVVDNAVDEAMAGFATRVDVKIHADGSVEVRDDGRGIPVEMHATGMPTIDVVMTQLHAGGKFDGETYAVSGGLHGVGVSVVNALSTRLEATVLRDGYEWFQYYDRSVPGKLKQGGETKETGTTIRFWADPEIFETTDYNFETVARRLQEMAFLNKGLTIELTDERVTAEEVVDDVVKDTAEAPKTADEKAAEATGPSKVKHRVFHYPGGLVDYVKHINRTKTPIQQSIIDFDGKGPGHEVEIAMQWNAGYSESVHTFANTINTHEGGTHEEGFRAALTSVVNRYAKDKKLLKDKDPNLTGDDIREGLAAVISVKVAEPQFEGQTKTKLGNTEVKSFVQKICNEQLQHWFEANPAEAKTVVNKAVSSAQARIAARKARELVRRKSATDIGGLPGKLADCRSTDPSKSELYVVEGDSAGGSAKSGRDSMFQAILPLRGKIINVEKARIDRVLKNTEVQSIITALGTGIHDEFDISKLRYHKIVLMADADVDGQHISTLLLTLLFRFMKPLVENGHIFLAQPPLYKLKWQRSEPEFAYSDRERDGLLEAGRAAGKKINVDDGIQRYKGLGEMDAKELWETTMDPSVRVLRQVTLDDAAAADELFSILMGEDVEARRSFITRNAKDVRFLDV
Regarding `S=C(Nc1ccc(Cl)cc1)Nc1ccc(Nc2c3ccccc3nc3ccc(Cl)cc23)cc1`, the inhibition result is “inactive”.
Still for that read-out and setting: as for `O=C(Nc1ccc(Nc2c3ccccc3nc3ccc(Cl)cc23)cc1)Nc1ccc([N+](=O)[O-])cc1`, the entry is “inactive”.
On the same count and under the same terms, with `O=[N+]([O-])c1ccc(NC(=S)Nc2ccc(Nc3c4ccccc4nc4ccc(Cl)cc34)cc2)cc1` the entry was “inactive”.
Same read-out and setting: as for `Cc1ccc(NC(=S)Nc2ccc(Nc3c4ccccc4nc4ccc(C)cc34)cc2)cc1`, the entry is “inactive”; as for `Cc1ccc(NC(=O)Nc2ccc(Nc3c4ccccc4nc4ccc(C)cc34)cc2)cc1`, “inactive”; as for `Cc1ccc2nc3ccccc3c(Nc3ccc(NC(=S)Nc4ccc([N+](=O)[O-])cc4)cc3)c2c1`, “inactive”.
For `Cc1ccc(NC(=O)Nc2ccc(Nc3c4ccccc4nc4ccccc34)cc2)cc1`, the inhibition result is “inactive”.
`O=C(Nc1ccc(Cl)cc1)Nc1ccc(Nc2c3ccccc3nc3ccccc23)cc1`: the inhibition entry was “inactive”.
